Molecules are shown by their SMILES. Calls of active or inactive are those of the source. No cut-off for these calls is given here.

This is an account of results in ChEMBL document CHEMBL5712089, “Targeting clinical epigenetic reprogramming for chemoprevention of metabolic and viral hepatocellular carcinoma” (Gut, 2021).

Assay [1] relates to Huh-7.5.1. Briefly: Inhibition of Histone acetyltransferase in human Huh7.5.1 cells assessed as hepatitis C virus-induced NFkappaB mRNA level measured after 72 hrs. Format: cell-based. An outline of the steps:
(§1)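 Huh7.5.1 cells differentiated with dimethyl sulfoxide, then infected with HCV until they expressed the poor-prognosis status of the prognostic liver signature. Infected cells were then incubated with chromatin modifier/reader inhibitors. Concentrations were chosen as non-toxic from MTT viability tests on non-infected differentiated cells at 72 h (n=3, viability relative to untreated cells).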

Assay [2] relates to Huh-7.5.1. Briefly: Inhibition of Histone acetyltransferase in human Huh7.5.1 cells assessed as hepatitis C virus-induced EGF mRNA level measured after 72 hrs. It is filed as cell-based. An outline of the steps:
as §1

Assay [3] concerns Huh-7.5.1. Kind of assay: Inhibition of Histone acetyltransferase in human Huh7.5.1 cells infected with hepatitis C virus assessed as effect on viral load. Format: cell-based.
The test system of assay [4] is Mus musculus. Kind of assay: Reduction of liver weight in DEN/CDAHFD-induced NASH C57BL/6 mouse model at 50 mg/kg, IP for 5 days a week. It is filed as functional, organism-based. As to conditions: time 5.0 day. The method, boiled down: (§2)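 Male C57BL/6 mice, single IP diethylnitrosamine 35 mg/kg on day 15. From 6 weeks of age fed CDAHFD (60 kcal% fat, 0.1% methionine). From 12 weeks, randomised to IP dosing 5 days/week, drug in 10% (2-hydroxypropyl)-β-cyclodextrin or vehicle alone. Livers harvested at 30 weeks; body weight, liver weight and tumour nodule counts recorded (n=8 per group), with H&E and Sirius red sections; means±SEM, unpaired t-test.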

Assay [5] has as its system Mus musculus. Kind of assay: Effect on body weight in DEN/CDAHFD-induced NASH C57BL/6 mouse model at 50 mg/kg, IP for 5 days a week. As to conditions: time 5.0 day. It is filed as functional, organism-based. The method, boiled down: as §2
In assay [6] the test system is Mus musculus. Kind of assay: Antitumor activity in DEN/CDAHFD-induced NASH C57BL/6 mouse model assessed as decrease in tumor nodules at 50 mg/kg, IP for 5 days a week by hematoxylin and eosin staining based microscopic analysis. Format: functional, organism-based. As to conditions: time 5.0 day. The method, boiled down:
as §2

Assay [7] has as its system Mus musculus. Briefly: Antitumor activity in DEN/CDAHFD-induced NASH C57BL/6 mouse model assessed as decrease in tumor nodules at 50 mg/kg, IP for 5 days a week by sirus red staining based microscopic analysis. Format: functional, organism-based. As to conditions: time 5.0 day. The method, boiled down:
as §2

Assay [8] has as its system Mus musculus. Briefly: Antitumor activity in DEN/CDAHFD-induced NASH C57BL/6 mouse model assessed as decrease in number of tumor at 50 mg/kg, IP for 5 days a week. As to conditions: time 5.0 day. Format: functional, organism-based. An outline of the steps:
as §2

Assay [9] deals with Mus musculus. Briefly: Reduction of liver fibrosis in DEN/CDAHFD-induced NASH C57BL/6 mouse model assessed as decrease in collagen proportional area at 50 mg/kg, IP for 5 days a week. It is filed as functional, organism-based. As to conditions: time 5.0 day. An outline of the steps:
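Fibrosis was scored as collagen proportional area by quantitative digital analysis of whole-scanned Sirius red-stained liver sections. Sections came from DEN/CDAHFD male C57BL/6 mice harvested at 30 weeks after IP dosing 5 days/week from week 12 (cyclodextrin vehicle), n=3 per group; means±SD.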

Assay [10] has as its system Mus musculus. Briefly: Reduction of liver fibrosis in DEN/CDAHFD-induced NASH C57BL/6 mouse model assessed as decrease in Acta2 gene expression at 50 mg/kg, IP for 5 days a week by qRT-PCR analysis. As to conditions: time 5.0 day. Format: functional, organism-based. An outline of the steps:
(§3)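 DEN (35 mg/kg IP, day 15)/CDAHFD-fed male C57BL/6 mice were dosed IP 5 days/week from 12 weeks of age in 10% hydroxypropyl-β-cyclodextrin, or given vehicle. Livers were taken at 30 weeks and hepatic fibrotic and inflammatory gene expression was quantified by qRT-PCR, n=3 per group; means±SD, unpaired t-test.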

For assay [11], the system named is Mus musculus. Kind of assay: Reduction of liver fibrosis in DEN/CDAHFD-induced NASH C57BL/6 mouse model assessed as decrease in Col1A gene expression at 50 mg/kg, IP for 5 days a week by qRT-PCR analysis. Format: functional, organism-based. As to conditions: time 5.0 day. An outline of the steps:
as §3
Background: Real-time PCR tracks product formation cycle by cycle.

Assay [12] concerns Mus musculus. Kind of assay: Reduction of liver fibrosis in DEN/CDAHFD-induced NASH C57BL/6 mouse model assessed as decrease in Tgf gene expression at 50 mg/kg, IP for 5 days a week by qRT-PCR analysis. Format: functional, organism-based. As to conditions: time 5.0 day. The method, boiled down:
as §3

Assay [13] deals with Mus musculus. Kind of assay: Reduction of liver inflammation in DEN/CDAHFD-induced NASH C57BL/6 mouse model assessed as decrease in Ccl2 gene expression at 50 mg/kg, IP for 5 days a week by qRT-PCR analysis. Format: functional, organism-based. As to conditions: time 5.0 day. An outline of the steps: as §3
For assay [14], the system named is Mus musculus. Briefly: Reduction of liver inflammation in DEN/CDAHFD-induced NASH C57BL/6 mouse model assessed as decrease in TNFa gene expression at 50 mg/kg, IP for 5 days a week by qRT-PCR analysis. It is filed as functional, organism-based. As to conditions: time 5.0 day. The method, boiled down:
as §3

For assay [15], the system named is Mus musculus. Briefly: Effect on c-Myc expression in DEN/CDAHFD-induced NASH C57BL/6 mouse model at 50 mg/kg, IP for 5 days a week by Western blot analysis. It is filed as functional, organism-based. As to conditions: time 5.0 day. The method, boiled down:
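Liver lysates from control/PBS, vehicle and treated DEN/CDAHFD mice (n=3 each; 30 weeks; IP 5 days/week in 10% hydroxypropyl-β-cyclodextrin) were probed by western blot for c-Myc. Blots from six animals were quantified by densitometry and compared by unpaired t-test.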
(Immunoblotting shows a protein as a band on a membrane.)

Assay [16] deals with Mus musculus. Kind of assay: Decrease in EPCAM gene expression in DEN/CDAHFD-induced NASH C57BL/6 mouse model at 50 mg/kg, IP for 5 days a week by CHIP-qPCR assay. It is filed as functional, organism-based. As to conditions: time 5.0 day. An outline of the steps:
(§4)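 ChIP-qPCR on livers of control, DEN/CDAHFD and treated DEN/CDAHFD mice (IP 5 days/week from week 12, harvest at 30 weeks) measured BRD4 recruitment to promoter-enhancer regions of the named genes, using BRD4 antibody against an IgG control. Groups were compared by Mann-Whitney U test.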

For assay [17], the system named is Mus musculus. Briefly: Decrease in SOX9 gene expression in DEN/CDAHFD-induced NASH C57BL/6 mouse model at 50 mg/kg, IP for 5 days a week by CHIP-qPCR assay. It is filed as functional, organism-based. As to conditions: time 5.0 day. An outline of the steps: as §4
Assay [18] concerns Mus musculus. Kind of assay: Decrease in KRT7 gene expression in DEN/CDAHFD-induced NASH C57BL/6 mouse model at 50 mg/kg, IP for 5 days a week by CHIP-qPCR assay. As to conditions: time 5.0 day. It is filed as functional, organism-based. The method, boiled down:
as §4

The subject of assay [19] is Mus musculus. Kind of assay: Decrease in NFkappaB2 gene expression in DEN/CDAHFD-induced NASH C57BL/6 mouse model at 50 mg/kg, IP for 5 days a week by CHIP-qPCR assay. It is filed as functional, organism-based. As to conditions: time 5.0 day. The method, boiled down:
as §4

Regarding `COc1cc(/C=C/c2cc(/C=C/c3ccc(O)c(OC)c3)n(-c3ccc(C(=O)O)cc3)n2)ccc1O`, the inhibition result in assay [1] and in [2] was “Active” throughout. Moreover, in assay [3], the inhibition result was “inactive”.

As to `CC1=NN(c2ccc(C(=O)O)cc2)C(=O)/C1=C\c1ccc(-c2cc(C)c(C)cc2[N+](=O)[O-])o1`, the inhibition result in assay [3] was “inactive”.

`Cc1sc2c(c1C)C(c1ccc(Cl)cc1)=N[C@@H](CC(=O)OC(C)(C)C)c1nnc(C)n1-2`: the inhibition entry in assay [4], in assay [6], in [7], in assay [8], in assay [9] and in [10] was “Active” each time. Besides, the inhibition entry in assay [11], in [12], in assay [13], in [14], in assay [16] and in assay [17] was “Active” in each case. Also, the inhibition entry in [18] and in assay [19] was “Active” in each case. Also, the result in [5] and in assay [15] was inactive.
